Source: PubChem BioAssay
Shown are actives, neighbours in structure and some others; about 1.5% of the full set was active somewhere.
APJ antag: antagonists of human APJ apelin receptor; inhibition, % at 20 µM; P35414; CHO-K1 APJ beta-arrestin complementation, luminescence; 330,000 tested, 0.32% active; AID 2521;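 active = inhibition above about 40% at 20 µM, limit read from the data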;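 note: cells challenged with 10 nM apelin-13 agonist together with compound; plate controls were apelin-13 plus DMSO wells for no effect and DMSO wells lacking apelin-13 for full effect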
CXCR6 block: inhibitors of human CXCR6 receptor; CHO-K1 PathHunter CXCR6 beta-arrestin, luminescence; inhibition, % at 20 µM; 360,000 tested, 0.36% active; in the data active = inhibition above about 34%, passing the limit was not always enough;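 note: antagonist mode with CXCL16 agonist at 10 nM final; 0% = 10 nM CXCL16 with DMSO and 100% = unstimulated wells without agonist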
hiPSC survival: hiPSC single-cell survival enhancement. 360,000 tested, 0.044% active. ATPlite luminescence; 100% = ROCK inhibitor wells, 0% = DMSO. AID 602274. survival enhancement, % at 20 µM; in the data active = survival enhancement above about 18%;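 note: cells exposed to compounds for 16 hours before the ATP read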
EBI2 block: antagonists of human EBI2 receptor. EBI2 beta-arrestin recruitment, luminescence, 7a,25-OHC stimulated. inhibition, % at 5 µM. 360,000 tested, 0.81% active; in the data active = inhibition above about 38%;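 note: enzyme fragment complementation signal reports receptor beta-arrestin coupling in cells; 0% = agonist plus DMSO wells and 100% = wells without agonist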
CCR6 antag: blocks CCL20-driven beta-arrestin recruitment at human CCR6 | P51684 | 340,000 tested, 0.49% active | inhibition, % at 20 µM | CHO-K1 CCR6 PathHunter beta-arrestin, luminescence, CCL20-stimulated;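 active = compounds whose inhibition of the agonist-driven luminescence signal at 20 µM reaches about 50%, limit read from the data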;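 note: cells stimulated with CCL20 at 14 nM final; plate controls were DMSO with CCL20 for no effect and DMSO without agonist for full effect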
Target sequence (P51684 whole entry, looked up): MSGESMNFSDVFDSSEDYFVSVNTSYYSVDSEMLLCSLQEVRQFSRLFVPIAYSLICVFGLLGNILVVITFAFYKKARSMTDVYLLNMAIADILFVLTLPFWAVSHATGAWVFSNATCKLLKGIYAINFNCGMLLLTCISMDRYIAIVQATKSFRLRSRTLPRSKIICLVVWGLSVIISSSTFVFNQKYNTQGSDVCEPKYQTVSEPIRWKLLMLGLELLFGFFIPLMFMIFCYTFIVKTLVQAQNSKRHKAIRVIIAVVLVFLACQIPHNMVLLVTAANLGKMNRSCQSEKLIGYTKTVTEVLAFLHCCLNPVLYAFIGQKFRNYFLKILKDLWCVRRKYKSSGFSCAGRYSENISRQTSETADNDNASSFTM
APJ ag: agonists of human APJ apelin receptor; P35414; CHO-K1 APJ PathHunter beta-arrestin, luminescence; 0% DMSO wells, 100% apelin; activation, % at 20 µM; 330,000 tested, 0.11% active;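 active = activation more than six SD over the plate average, tested at 20 µM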;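 note: 0% = DMSO alone and 100% = apelin-13 at 10 nM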
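Test system – PathHunter CHO-K1 APJ (AGTRL-1) beta-arrestin reporter cells · Input – 1000 cells/well · Compound – single test compound dose, 20 µM final, 1% DMSO · Times – compound stimulation 90 min at 25 °C, detection 60 min · Technique – beta-gal luminescence · Read-out basis – APJ–arrestin association signal · Control set – negative DMSO alone, positive Apelin-13 at 10 nM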
EBI2 antag conf: confirmation of human EBI2 receptor antagonists. shares compounds with EBI2 block. EBI2 beta-arrestin luminescence, 7a,25-OHC antagonism. inhibition, % at 5 µM. 2,400 tested, 29% active. AID 651997;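 active = inhibition of at least 50%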
EBI2 agonist: EBI2 agonism counter-screen | 2,400 tested, under 10 active | shares compounds with EBI2 block | AID 652000 | activation, % at 5 µM | EBI2-expressing cells, agonist mode, luminescence, 60 min; 0% vehicle, 100% 7α,25-dihydroxycholesterol control;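 active = activation of at least 50%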
bGal cs: inhibits E. coli beta-galactosidase, counter-screen for EBI2 antagonists; purified beta-galactosidase, luminescent Galacton Star, 15 min; shares compounds with EBI2 block; inhibition, % at 5 µM; 2,400 tested, 1% active;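 active = replicate-average signal at least 3 plate SD below neutral wells, shown as high inhibition, flagging enzyme-inhibiting false positives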;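 note: 0% = DMSO wells with enzyme and 100% = wells lacking enzyme; higher means stronger loss of beta-gal luminescence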
* marks the source's active call; other numbers are inactive results; x = no result given.

SMILES	APJ antag	CXCR6 block	hiPSC survival	EBI2 block	CCR6 antag	APJ ag	EBI2 antag conf	EBI2 agonist	bGal cs
CCCNC(=O)NS(=O)(=O)c1ccc(Cl)cc1	-8	-2	2	-3	15	-4	x	x	x
COc1ccccc1CNS(=O)(=O)c1ccc(-n2cnnn2)c(OC)c1	-6	-7	0	-2	10	-2	x	x	x
COc1ccc(C(c2nnnn2-c2ccc3c(c2)OCCO3)N2CCN(C/C=C/c3ccccc3)CC2)cc1 (stereo not drawn)	x	19	-1	60*	x	x	41	2	0
CCOC(=O)[C@@H](NC(=O)CC[C@H]1O[C@@H](n2cc(C)c(=O)[nH]c2=O)C[C@@H]1O)C(C)C	x	2	3	-10	x	x	x	x	x
COc1ccc(C(=O)CN2CC(C)SC2=Nc2ccc(Cl)cc2)cc1 (stereo not drawn)	18	0	0	44*	24	0	27	0	5
NC(=O)C[C@H](N)c1cn([C@@H](CC(N)=O)C(=O)N2CCNCC2)nn1	-7	3	-4	-8	-9	9	x	x	x
COc1ccc(CCNC(=S)N2CCN(S(=O)(=O)c3ccc(C)cc3)CC2)cc1	14	1	0	52*	16	7	43	1	0
CC1Nc2ncnc(N3CCOCC3)c2N(Cc2ccccc2)C1=O (stereo not drawn)	-32	8	3	-1	0	-3	x	x	x
Cc1ccc(C)c(NC(=O)COC(=O)c2cc3ccccc3oc2=O)c1	-2	-5	0	-11	4	1	x	x	x
COc1ccc(S(=O)(=O)N2CCN(C(=O)NCc3ccc(C)cc3)CC2)cc1	10	5	0	77*	2	-1	60*	2	0
CC(=O)Nc1ccc(S(=O)(=O)N2CCN(CC(O)COc3ccc4ccccc4c3)CC2)cc1 (stereo not drawn)	-24	-14	0	57*	7	0	24	1	4
CC12CCC(=O)N1C(C(=O)NCc1ccccc1F)CS2 (stereo not drawn)	23	1	0	2	4	11	x	x	x
COc1ccc(-c2ccc(CN3C(C(C)C)C(=O)N(Cc4cn(CC5CCCCC5)nn4)CCS3(=O)=O)cc2)cc1OC (stereo not drawn)	x	8	0	44*	x	x	11	1	-1
COc1ccc(-n2nnnc2C(c2cccc3ccccc23)N2CCN(C/C=C/c3ccccc3)CC2)cc1 (stereo not drawn)	x	13	-2	63*	x	x	32	1	2
CCn1c(SCc2ccccc2Cl)nc2nc3c(cc2c1=O)CCCC3	x	20	0	57*	23	x	41	0	3
COc1ccc(CCC(=O)NCCc2ccc(Cl)cc2)cc1	8	2	0	43*	10	-6	27	1	2
CC(=O)C12OC(C)(C)OC1CC1C3CCC4=CC(=O)C=CC4(C)C3(F)C(O)CC12C (stereo not drawn)	x	4	3	-1	4	x	x	x	x
Cc1c(Cc2ccc3c(c2)OCO3)sc(NC(=O)c2ccccc2)c1C(N)=O	-3	-2	4	7	12	-1	x	x	x
O=C(COc1ccc(Br)cc1)N1CCC(c2ccccc2)C1 (stereo not drawn)	8	6	-3	87*	9	-5	84*	-1	5
CNC(=O)c1ccc(Nc2nnc(-c3ccc(O)cc3)c3ccccc23)cc1	6	2	-1	-6	8	-2	x	x	x
N#Cc1ccc(OCC(=O)N2CCN(S(=O)(=O)c3cccc(Cl)c3)CC2)cc1	-10	-6	-1	54*	7	-1	21	1	8
S=C(NCCc1ccccc1)N1CCN(C(c2ccccc2)c2ccccc2)CC1	-6	11	-2	54*	1	-2	24	1	3
S=C(Nc1ccc(Oc2ccccc2)cc1)NC1CCCCCC1	x	4	-2	9	19	x	x	x	x
CC(C)CSc1nc(N2CCOCC2)c2c(c1C#N)CC(C)(C)SC2	6	-1	10	25	15	6	x	x	x
Cn1nnnc1NCc1ccccc1F	1	-4	0	3	12	0	x	x	x
SMILES	APJ antag	CXCR6 block	hiPSC survival	EBI2 block	CCR6 antag	APJ ag	EBI2 antag conf	EBI2 agonist	bGal cs
O=C(COc1ccc(Br)cc1)N1CCOCC1	7	6	3	18	-7	-5	x	x	x
CCc1ccc(-c2cc(C)no2)cc1S(=O)(=O)NC(C)Cc1ccco1 (stereo not drawn)	5	1	0	13	5	-2	x	x	x
Cc1nn(-c2ccccc2)c(C)c1/C=N/NC(=O)c1cc(-c2ccc(Br)s2)[nH]n1	-9	11	-3	59*	-6	-3	22	0	8
O=C(/C=C/c1ccc(F)cc1)N1CCN(S(=O)(=O)/C=C/c2ccccc2)CC1	-24	2	0	95*	23	0	89*	0	8
COc1ccc(C(=O)N2CCC(C(=O)c3c(C)cc(C)cc3C)CC2)cc1	1	-2	0	72*	14	1	42	-1	-8
Cc1ccc(C(=O)C2Oc3ccccc3C3CC(c4ccc(C)cc4)=NN23)cc1 (stereo not drawn)	5	2	0	17	12	4	x	x	x
COc1ccc(N(CC(=O)Nc2cc(C)ccc2OC)S(=O)(=O)c2c(C)noc2C)cc1	15	5	-1	42*	15	-3	32	-1	-20
CCc1ccc(C(=O)COC(=O)CNC(=O)c2ccc(Br)o2)cc1	8	-6	0	-5	12	-3	x	x	x
Cc1cccc(C(=O)Nc2ccccc2SCC(=O)Nc2ccc(C)c(Cl)c2)c1	7	-5	0	28	-33	-1	x	x	x
CCN1CCN(C(=O)c2cc3cc(F)ccc3[nH]2)CC1	8	5	0	55*	-2	-1	28	1	2
COc1ccc(N2CCN(C(=O)c3ccc(C)cc3)CC2)c([N+](=O)[O-])c1	14	5	0	19	6	0	x	x	x
OC(COc1ccc2cc(Br)ccc2c1)CN1CCCC1 (stereo not drawn)	-2	1	-2	21	20	3	x	x	x
OC(CN1CCN(c2ncc(C(F)(F)F)cc2Cl)CC1)c1ccccc1 (stereo not drawn)	-2	-8	0	0	1	-2	x	x	x
CC1=C(C(=O)N(C)C)CC(CC(=O)NCCN2CCOCC2)C(=O)N1Cc1ccc(F)cc1 (stereo not drawn)	x	6	-2	-8	x	x	x	x	x
